According to ChEMBL document CHEMBL4270599, “Synthesis of a 3'-C-ethynyl-β-d-ribofuranose purine nucleoside library: Discovery of C7-deazapurine analogs as potent antiproliferative nucleosides” (Eur J Med Chem, 2018):

Legend:
ACHN = test: Growth inhibition of human ACHN cells assessed as cell growth at 10^-7 M incubated for 48 hrs by sulforhodamine B assay relative to control; assay type: functional; conditions: read-out: Activity
HCT-116 [1] = test: Cytotoxicity against human HCT116 cells after 48 hrs by SRB assay; assay type: functional; conditions: HCT-116, 48 h
SK-MEL-28 = test: Growth inhibition of human SK-MEL-28 cells assessed as cell growth at 10^-8 M incubated for 48 hrs by sulforhodamine B assay relative to control; assay type: functional; conditions: SK-MEL-28, 48 h, read-out: Activity
NCI-H226 [2] = test: Growth inhibition of human NCI-H226 cells assessed as cell growth at 10^-7 M incubated for 48 hrs by sulforhodamine B assay relative to control; assay type: functional; conditions: NCI-H226, 48 h, read-out: Activity
MDA-MB-231 [3] = test: Growth inhibition of human MDA-MB-231 cells assessed as cell growth at 10^-5 M incubated for 48 hrs by sulforhodamine B assay relative to control; assay type: functional; conditions: MDA-MB-231, 48 h, read-out: Activity
OVCAR-4 [4] = test: Growth inhibition of human OVCAR4 cells assessed as cell growth at 10^-4 M incubated for 48 hrs by sulforhodamine B assay relative to control; assay type: functional; conditions: OVCAR-4, 48 h, read-out: Activity
SR = test: Cytotoxicity against human SR cells after 48 hrs by SRB assay; assay type: functional
EKVX [5] = test: Growth inhibition of human EKVX cells assessed as cell growth at 10^-7 M incubated for 48 hrs by sulforhodamine B assay relative to control; assay type: functional; conditions: read-out: Activity
PC-3 [6] = test: Growth inhibition of human PC3 cells assessed as cell growth at 10^-7 M incubated for 48 hrs by sulforhodamine B assay relative to control; assay type: functional; conditions: PC-3, 48 h, read-out: Activity
LOX IMVI = test: Cytotoxicity against human LOXIMVI cells after 48 hrs by SRB assay; assay type: functional
PC-3 [7] = test: Growth inhibition of human PC3 cells assessed as cell growth at 10^-6 M incubated for 48 hrs by sulforhodamine B assay relative to control; assay type: functional; conditions: PC-3, 48 h, read-out: Activity
HOP-92 = test: Growth inhibition of human HOP92 cells assessed as cell growth at 10^-8 M incubated for 48 hrs by sulforhodamine B assay relative to control; assay type: functional; conditions: HOP-92, 48 h, read-out: Activity
OVCAR-4 [8] = test: Growth inhibition of human OVCAR4 cells assessed as cell growth at 10^-8 M incubated for 48 hrs by sulforhodamine B assay relative to control; assay type: functional; conditions: OVCAR-4, 48 h, read-out: Activity
NCI-H226 [9] = test: Growth inhibition of human NCI-H226 cells assessed as cell growth at 10^-8 M incubated for 48 hrs by sulforhodamine B assay relative to control; assay type: functional; conditions: NCI-H226, 48 h, read-out: Activity
DU-145 = test: Cytotoxicity against human DU145 cells after 48 hrs by SRB assay; assay type: functional; conditions: DU-145, 48 h
CCRF-CEM = test: Growth inhibition of human CCRF-CEM cells assessed as cell growth at 10^-7 M incubated for 48 hrs by sulforhodamine B assay relative to control; assay type: functional; conditions: read-out: Activity
BT-549 = test: Growth inhibition of human BT549 cells assessed as cell growth at 10^-8 M incubated for 48 hrs by sulforhodamine B assay relative to control; assay type: functional; conditions: BT-549, 48 h, read-out: Activity
KM12 = test: Growth inhibition of human KM12 cells assessed as cell growth at 10^-8 M incubated for 48 hrs by sulforhodamine B assay relative to control; assay type: functional; conditions: KM12, 48 h, read-out: Activity
MDA-MB-468 = test: Growth inhibition of human MDA-MB-468 cells assessed as cell growth at 10^-8 M incubated for 48 hrs by sulforhodamine B assay relative to control; assay type: functional; conditions: MDA-MB-468, 48 h, read-out: Activity
L1210 = test: Antiproliferative activity against mouse L1210 cells after 48 hrs by Coulter counter method; assay type: functional, cell-based; conditions: L1210, 48 h
Outline: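 Cell count assay in 96-well microtiter plates; (5–7.5) × 10⁴ tumor cells per well plus test compound. Cells proliferated at 37 °C in humidified CO₂-controlled atmosphere, 48 h for murine leukemia L1210, 72 h for human lymphocytic CEM and cervix carcinoma HeLa. Counted by Coulter counter; IC₅₀ is the concentration that inhibits proliferation by 50%.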

K562 = test: Growth inhibition of human K562 cells assessed as cell growth at 10^-8 M incubated for 48 hrs by sulforhodamine B assay relative to control; assay type: functional; conditions: K562, 48 h, read-out: Activity
UACC-62 = test: Growth inhibition of human UACC62 cells assessed as cell growth at 10^-6 M incubated for 48 hrs by sulforhodamine B assay relative to control; assay type: functional; conditions: UACC-62, 48 h, read-out: Activity
MOLT-4 = test: Growth inhibition of human MOLT4 cells assessed as cell growth at 10^-8 M incubated for 48 hrs by sulforhodamine B assay relative to control; assay type: functional; conditions: MOLT-4, 48 h, read-out: Activity
MDA-MB-231 [10] = test: Growth inhibition of human MDA-MB-231 cells assessed as cell growth at 10^-7 M incubated for 48 hrs by sulforhodamine B assay relative to control; assay type: functional; conditions: MDA-MB-231, 48 h, read-out: Activity
SF-268 = test: Growth inhibition of human SF268 cells assessed as cell growth at 10^-8 M incubated for 48 hrs by sulforhodamine B assay relative to control; assay type: functional; conditions: SF-268, 48 h, read-out: Activity
NCI/ADR-RES [11] = test: Cytotoxicity against human NCI-ADR-RES cells after 48 hrs by SRB assay; assay type: functional
SNB-19 = test: Growth inhibition of human SNB19 cells assessed as cell growth at 10^-6 M incubated for 48 hrs by sulforhodamine B assay relative to control; assay type: functional; conditions: SNB-19, 48 h, read-out: Activity
NCI-H460 = test: Growth inhibition of human NCI-H460 cells assessed as cell growth at 10^-7 M incubated for 48 hrs by sulforhodamine B assay relative to control; assay type: functional; conditions: NCI-H460, 48 h, read-out: Activity
HCT-116 [12] = test: Growth inhibition of human HCT116 cells assessed as cell growth at 10^-8 M incubated for 48 hrs by sulforhodamine B assay relative to control; assay type: functional; conditions: HCT-116, 48 h, read-out: Activity
EKVX [13] = test: Growth inhibition of human EKVX cells assessed as cell growth at 10^-8 M incubated for 48 hrs by sulforhodamine B assay relative to control; assay type: functional; conditions: read-out: Activity
NCI/ADR-RES [14] = test: Growth inhibition of human NCI/ADR-RES cells assessed as cell growth at 10^-8 M incubated for 48 hrs by sulforhodamine B assay relative to control; assay type: functional; conditions: read-out: Activity
[15] = read-out: LC50 (the source's name)
[16] = read-out: pLC50 (the source's name) (converted)

Which growth at 0.1 µM (ACHN) does the source give for `C#C[C@@]1(O)[C@@H](CO)O[C@@H](n2cc(Br)c3c(N)ncnc32)[C@@H]1O` here?
Its growth at 0.1 µM is 75%.

What about the GI50 (HCT-116 [1]; read-out: GI50) of the same compound?
The GI50 was 25.8 to 29.2 nM.

What about the CC50 (HCT-116 [1]; [15]) of the same compound?
The CC50 was > 100000 nM.

What about the TGI (HCT-116 [1]; read-out: TGI) of the same compound?
Its TGI is > 100000 nM.

What about the TGI (HCT-116 [1]; read-out: pTGI (converted)) of the same compound?
The TGI was > 100000 nM.

And the growth at 0.01 µM (SK-MEL-28)?
The growth at 0.01 µM was 93 to 96%.

And the growth at 0.1 µM (NCI-H226 [2])?
The growth at 0.1 µM was 81 to 98%.

And the growth at 10 µM (MDA-MB-231 [3])?
Its growth at 10 µM is 1 to 6%.

And the growth at 100 µM (OVCAR-4 [4])?
The growth at 100 µM was 3 to 15%.

And the GI50 (SR; read-out: GI50)?
The GI50 was 43.8 to 84.5 nM.

What about the TGI (SR; read-out: TGI) of the same compound?
The TGI was > 100000 nM.

What about the CC50 (SR; [16]) of the same compound?
The CC50 was > 100000 nM.

What about the TGI (SR; read-out: pTGI) of the same compound?
Its TGI is > 100000 nM.

What about the growth at 0.1 µM (EKVX [5]) of the same compound?
Its growth at 0.1 µM is 60 to 74%.

What about the growth at 0.1 µM (PC-3 [6]) of the same compound?
Its growth at 0.1 µM is 33 to 61%.

What about the GI50 (LOX IMVI; read-out: GI50) of the same compound?
Its GI50 is 29 to 105 nM.

And the CC50 (LOX IMVI; [15])?
The CC50 was 720 to 2130 nM.

And the TGI (LOX IMVI; read-out: TGI)?
The TGI was 176 to 351 nM.

What about the growth at 1 µM (PC-3 [7]) of the same compound?
The growth at 1 µM was 8 to 12%.

And the growth at 0.01 µM (HOP-92)?
The growth at 0.01 µM was 90 to 94%.

And the growth at 0.01 µM (OVCAR-4 [8])?
The growth at 0.01 µM was 96 to 100%.

What about the growth at 0.01 µM (NCI-H226 [9]) of the same compound?
Its growth at 0.01 µM is 96 to 98%.

What about the GI50 (DU-145; read-out: GI50) of the same compound?
The GI50 was 62.8 to 151 nM.

And the TGI (DU-145; read-out: TGI)?
Its TGI is > 100000 nM.

What about the CC50 (DU-145; [16]) of the same compound?
The CC50 was > 100000 nM.

And the TGI (DU-145; read-out: pTGI (converted))?
The TGI was > 100000 nM.

And the growth at 0.1 µM (CCRF-CEM)?
The growth at 0.1 µM was 58 to 83%.

And the growth at 0.01 µM (BT-549)?
Its growth at 0.01 µM is 89 to 103%.

What about the growth at 0.01 µM (KM12) of the same compound?
The growth at 0.01 µM was 91 to 95%.

And the growth at 0.01 µM (MDA-MB-468)?
The growth at 0.01 µM was 88 to 99%.

And the IC50 (L1210)?
The IC50 was 28 nM.

What about the growth at 0.01 µM (K562) of the same compound?
The growth at 0.01 µM was 87 to 99%.

And the growth at 1 µM (UACC-62)?
Its growth at 1 µM is 21 to 23%.

And the growth at 0.01 µM (MOLT-4)?
Its growth at 0.01 µM is 86 to 95%.

What about the growth at 0.1 µM (MDA-MB-231 [10]) of the same compound?
The growth at 0.1 µM was 36 to 71%.

And the growth at 0.01 µM (SF-268)?
The growth at 0.01 µM was 83 to 93%.

And the GI50 (NCI/ADR-RES [11]; read-out: GI50)?
Its GI50 is 45.1 to 65.9 nM.

And the TGI (NCI/ADR-RES [11]; read-out: TGI)?
Its TGI is 1020 nM.

And the CC50 (NCI/ADR-RES [11]; [16])?
Its CC50 is > 100000 nM.

What about the TGI (NCI/ADR-RES [11]; read-out: pTGI (converted)) of the same compound?
The TGI was 1020 nM.

And the growth at 1 µM (SNB-19)?
The growth at 1 µM was 6%.

And the growth at 0.1 µM (NCI-H460)?
Its growth at 0.1 µM is 9 to 27%.

And the growth at 0.01 µM (HCT-116 [12])?
Its growth at 0.01 µM is 83%.

What about the growth at 0.01 µM (EKVX [13]) of the same compound?
Its growth at 0.01 µM is 85%.

And the growth at 0.01 µM (NCI/ADR-RES [14])?
The growth at 0.01 µM was 80 to 90%.
